Our source for the AC50 and activity change, negative = inhibition values is PubChem BioAssay AID624259 (Broad Institute, 2012).

Where “and” joins values, the source holds several entries; their conditions need not be identical. Equal entries are not always repeated. Calls of active or inactive are those of the source.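 Rule for the calls: active = luminescence drop whose fitted half-maximal dose is at or below twice the top valid tested dose; inconclusive = flat fit with 30 to 70% inhibition, or poor fit; inactive = the rest, including signal rises.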

The term AC50 denotes the concentration giving half of the maximal activity seen.

The test system of one test is SK-MEL-5 TRPM1-promoter luciferase reporter, 24 h. Kind of test: TRPM1 promoter luciferase signal reduction, dose response, MITF inhibitor project, cell-based, SK-MEL-5, dry powder samples, set 3 (AID 624259).
Settings: not given
Put shortly:
(§1)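 System: SK-MEL-5 melanoma line with stable TRPM1 promoter–luciferase reporter | Timing: 24 h compound exposure at 37 °C | Detection: SteadyGlo luminescence | Read-out basis: Loss of TRPM1 reporter luminescence | Control set: Parthenolide as positive (inhibition) control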
In the case of `O=C(NC1=C(c2ccc(OC(F)(F)F)cc2)C(=O)c2ccccc2C1=O)c1ccco1`, the AC50 was 31.1 µM. The same measure, in the same setting: the same measure for `CN1CCN(C2=C(NS(=O)(=O)c3cccs3)C(=O)c3ccccc3C2=O)CC1`: 2.69 µM; for `C=CCNC1=C(NCCCN(CC)CC)C(=O)c2ccccc2C1=O`: 5.77 µM; for `COc1cccc(C2=C(NC(=O)c3ccccc3)C(=O)c3ccccc3C2=O)c1`: 32 µM. As for `O=C(NC1=C(c2ccccc2)C(=O)c2ccccc2C1=O)c1ccccc1`, the half-maximal activity concentration (AC50) is 10.5 µM. Still for that read-out and setting: the same measure for `O=C(NC1=C(c2ccc(OC(F)(F)F)cc2)C(=O)c2ccccc2C1=O)c1ccccc1`: 31.3 µM; for `Cc1ccc(C(=O)NC2=C(c3ccccc3)C(=O)c3ccccc3C2=O)o1`: 9.24 µM; for `C=CCNC1=C(N2CCOCC2)C(=O)c2ccccc2C1=O`: 3.46 µM. Regarding `CCN1CCN(C2=C(NS(=O)(=O)c3ccc(Br)cc3)C(=O)c3ccccc3C2=O)CC1`, the AC50 is 12.6 µM. The same measure, in the same setting: the same measure for `COc1ccc(C2=C(NC(=O)c3ccc(Cl)cc3)C(=O)c3ccccc3C2=O)cc1`: 33.6 µM; for `C=CCNC1=C(N2CCCCC2)C(=O)c2ccccc2C1=O`: 0.722 µM. `COc1cccc(-c2cc(C(=O)NC3=C(Cl)C(=O)c4ccccc4C3=O)ccc2OC)c1`: the AC50 was 10.4 µM. Same read-out and setting: the same measure for `O=C1C(NS(=O)(=O)c2ccc(Br)cc2)=C(N2CCCCC2)C(=O)c2ccccc21`: 20.1 µM; for `CC1CCN(CC(CS(=O)(=O)c2ccc([N+](=O)[O-])cc2)N2CCC(C)CC2)CC1` (stereo not given): 14.2 µM; for `O=C1C(NS(=O)(=O)c2ccc(Br)cc2)=C(N2CCSCC2)C(=O)c2ccccc21`: 35.5 µM. On the same count and under the same terms, in the case of `COc1ccc(S(=O)(=O)N(C(C)=O)c2ccc(OC(C)=O)c3ccccc23)cc1[N+](=O)[O-]` it was 11.5 µM. For `Cc1nc2ccccc2n1/N=C/c1ccc([N+](=O)[O-])s1`, the AC50 was 3.29 µM. For the compound `CN1CCN(C2=C(NC(=O)c3ccccc3)C(=O)c3ccccc3C2=O)CC1`, the AC50 is 1.13 µM. Take `CCN1CCN(C2=C(NC(=O)c3ccccc3)C(=O)c3ccccc3C2=O)CC1`: the AC50 was 1.27 µM. Take `O=C(NC1=C(c2ccccc2)C(=O)c2ccccc2C1=O)c1ccc(Br)cc1`: the AC50 was 18.1 µM. With `C=CCNC1=C(Cl)C(=O)c2ccccc2C1=O`, the AC50 was 4.57 µM and 4.74 µM. For the compound `C=CCNC1=C(N2CCN(C)CC2)C(=O)c2ccccc2C1=O`, the AC50 was 7.93 µM. Regarding `O=C(NC1=C(N2CCOCC2)C(=O)c2ccccc2C1=O)c1ccccc1`, the AC50 is 11.1 µM. For the compound `NC1=C(c2ccccc2)C(=O)c2ccccc2C1=O`, the AC50 was 14.5 µM.

For `O=C1C(NS(=O)(=O)c2cccs2)=C(N2CCOCC2)C(=O)c2ccccc21`, the AC50 is 14.9 µM.

`O=C(NC1=C(Cl)C(=O)c2ccccc2C1=O)c1ccccc1`: the AC50 was 1.1 µM.

Turning to `COc1ccc(C2=C(NC(=O)c3cccc(Cl)c3)C(=O)c3ccccc3C2=O)cc1`, the AC50 is 33.5 µM. In the case of `CC(=O)NC1=C(c2ccc(Cl)cc2)C(=O)c2ccccc2C1=O`, the AC50 is 8 µM. In the case of `COc1ccc(C2=C(NC(C)=O)C(=O)c3ccccc3C2=O)cc1`, the AC50 is 6.89 µM.

As to `CN1CCN(C2=C(NS(=O)(=O)c3ccc(Br)cc3)C(=O)c3ccccc3C2=O)CC1`, the AC50 was 2.07 µM.

As for `C=CCNC1=C(NCCCN2CCOCC2)C(=O)c2ccccc2C1=O`, the AC50 was 8.83 µM. Take `COc1ccc(C2=C(NC(=O)c3cccc(OC)c3)C(=O)c3ccccc3C2=O)cc1`: the concentration at half-maximal activity (AC50) was 17.5 µM. Regarding `C=CCNC1=C(NCCN(CC)CC)C(=O)c2ccccc2C1=O`, the AC50 is 3.05 µM. Consider `CC(=O)NC1=C(c2ccccc2)C(=O)c2ccccc2C1=O`, for which the AC50 is 8.08 µM.

As for `CCN1CCN(C2=C(NS(=O)(=O)c3cccs3)C(=O)c3ccccc3C2=O)CC1`, the AC50 was 6.16 µM. On the same count and under the same terms, the same measure for `O=C(NC1=C(c2ccccc2)C(=O)c2ccccc2C1=O)c1ccco1`: 9.91 µM; for `O=C(NC1=C(c2ccc(OC(F)(F)F)cc2)C(=O)c2ccccc2C1=O)c1ccccc1F`: 34.7 µM; for `COc1ccc(C2=C(NC(=O)c3ccccc3Cl)C(=O)c3ccccc3C2=O)cc1`: 11.8 µM. In the case of `C=C1C(=O)OC2C1CC/C(C)=C\CCC1(C)OC21` (stereo not given), the AC50 is 7.5 µM. Consider `C=CCNC1=C(N2CCN(CC)CC2)C(=O)c2ccccc2C1=O`, for which the AC50 is 11.3 µM. As for `O=C1C(NS(=O)(=O)c2ccc(Br)cc2)=C(N2CCOCC2)C(=O)c2ccccc21`, the AC50 is 13.2 µM. As to `O=C(NC1=C(N2CCSCC2)C(=O)c2ccccc2C1=O)c1ccccc1`, the AC50 is 5.8 µM. Regarding `COc1ccc(C(=O)NC2=C(c3ccccc3)C(=O)c3ccccc3C2=O)cc1`, the AC50 was 14.7 µM. Turning to `CCN1c2ccccc2NC2N=C(OC)C(c3ccccc3)C21` (stereo not given), the AC50 is 4.27 µM.

As for `C=CCNC1=C(N2CCSCC2)C(=O)c2ccccc2C1=O`, the concentration at half-maximal activity (AC50) is 3.98 µM. As to `O=C(NC1=C(c2ccc(OC(F)(F)F)cc2)C(=O)c2ccccc2C1=O)c1ccc(Br)cc1`, the AC50 was 35.1 µM. Take `CC(=O)NC1=C(c2cccc(Cl)c2)C(=O)c2ccccc2C1=O`: the AC50 was 7.59 µM.

As for `CC(=O)NC1=C(c2ccc(Oc3ccccc3)cc2)C(=O)c2ccccc2C1=O`, the AC50 is 28.1 µM. Regarding `C=CCNC1=C(NS(=O)(=O)c2ccc(Br)cc2)C(=O)c2ccccc2C1=O`, the AC50 was 22.9 µM.

As for `O=C(CNc1cccc2ccccc12)N/N=C/c1ccc([N+](=O)[O-])o1`, the AC50 was 3.08 µM. Consider `COc1ccc(C(=O)NC2=C(c3ccc(OC)cc3)C(=O)c3ccccc3C2=O)cc1`, for which the AC50 is 11.9 µM. The same measure, in the same setting: in the case of `CC(=O)NC1=C(c2ccc3c(c2)oc2ccccc23)C(=O)c2ccccc2C1=O` it was 5.89 µM. With `Cc1ccc(C(=O)NC2=C(c3ccc(OC(F)(F)F)cc3)C(=O)c3ccccc3C2=O)o1`, the AC50 was 27.5 µM. `O=C1C(Nc2ccccc2)=C(N2CCOCC2)C(=O)c2ccccc21`: the AC50 is 8.43 µM.

System in another test: not listed separately
The description is as above. To be noted: SK-MEL-5 TRPM1-promoter luciferase reporter, 24 h; at 35 µM (top of the series). Put shortly: as §1
(In a reporter assay the amount or activity of a reporter protein is the signal.)
For the compound `O=C(NC1=C(c2ccc(Oc3ccccc3)cc2)C(=O)c2ccccc2C1=O)c1ccccc1`, the activity change, negative = inhibition is 17.5% (inactive).

Regarding `COc1ccc(C2=C(NC(=O)c3ccc4ccccc4c3)C(=O)c3ccccc3C2=O)cc1`, the activity change, negative = inhibition is 24.2% (inactive).

As to `C=CCNC1=C(NCC=C)C(=O)c2ccccc2C1=O`, the activity change, negative = inhibition is -10.6% (inactive).

Turning to `COc1ccc(C2=C(NC(=O)c3ccccc3OC)C(=O)c3ccccc3C2=O)cc1`, the activity change, negative = inhibition is 14.6% (inactive). Take `COc1ccc(C2=C(NC(=O)c3ccc(OC)cc3-c3cccc(OC)c3)C(=O)c3ccccc3C2=O)cc1`: the activity change, negative = inhibition was 25.2% (inactive). For the compound `COc1ccc(C(=O)NC2=C(c3ccc(OC(F)(F)F)cc3)C(=O)c3ccccc3C2=O)cc1`, the activity change, negative = inhibition is -7.11% (inactive).
